Among the data in ChEMBL document CHEMBL1165965, “Synthesis and structure-activity relationships of 1,2,3,4-tetrahydropyrido[2,3-b]pyrazines as potent and selective inhibitors of the anaplastic lymphoma kinase” (Bioorg Med Chem, 2010) are inhibition values, retold here.

What is called inhibition is the drop in the measured response relative to a control, in per cent. Read a high inhibition as a response far below the control.

In test [1] the target is T1, Phosphatidylinositol 5-phosphate 4-kinase type-2 beta (Homo sapiens) (UniProt P78356).
T1 sequence (whole entry): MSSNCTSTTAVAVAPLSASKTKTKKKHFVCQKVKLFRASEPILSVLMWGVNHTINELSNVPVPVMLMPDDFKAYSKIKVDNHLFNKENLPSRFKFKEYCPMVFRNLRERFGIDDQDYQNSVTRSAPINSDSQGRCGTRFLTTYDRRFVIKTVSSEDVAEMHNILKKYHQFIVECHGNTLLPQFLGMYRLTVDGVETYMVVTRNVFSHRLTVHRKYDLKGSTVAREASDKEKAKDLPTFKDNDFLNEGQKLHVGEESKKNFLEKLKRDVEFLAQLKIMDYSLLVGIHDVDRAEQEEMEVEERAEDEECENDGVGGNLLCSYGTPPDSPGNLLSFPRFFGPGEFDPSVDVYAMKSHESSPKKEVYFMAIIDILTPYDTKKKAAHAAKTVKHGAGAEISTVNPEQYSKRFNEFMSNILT
In words: Inhibition of PIP5K2B at 1 uM.

Test [2] concerns the target Tyrosine-protein kinase ABL1 (Homo sapiens) (UniProt P00519). In words: Inhibition of ABL1 at 1 uM. Summed up: (§1)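 Ambit KINOMEscan screen at a single concentration across a 250–400 kinase panel, recorded as percent inhibition. Selectivity was expressed as S(90), the fraction of kinases inhibited >90%.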
Test [3] deals with Bone morphogenetic protein receptor type-1A (Homo sapiens) (UniProt P36894). Put plainly: Inhibition of BMPR1A at 1 uM. In outline: as §1
The target of test [4] is Ribosomal protein S6 kinase alpha-6 (Homo sapiens) (UniProt Q9UK32). Put plainly: Inhibition of RPS6KA6 C-terminal domain2 at 1 uM.
Test [5] concerns the target Dual specificity protein kinase CLK3 (Homo sapiens) (UniProt P49761). Put plainly: Inhibition of CLK3 at 1 uM. Summed up: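 Single-concentration screen using Ambit Bioscience KINOMEscan technology across a panel of 250–400 kinases. Per-kinase inhibition from this screen was summarized as S(90), the fraction of kinases inhibited by more than 90%.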
In test [6] the target is T2, Muscle, skeletal receptor tyrosine-protein kinase (Homo sapiens) (UniProt O15146).
T2 sequence (whole entry): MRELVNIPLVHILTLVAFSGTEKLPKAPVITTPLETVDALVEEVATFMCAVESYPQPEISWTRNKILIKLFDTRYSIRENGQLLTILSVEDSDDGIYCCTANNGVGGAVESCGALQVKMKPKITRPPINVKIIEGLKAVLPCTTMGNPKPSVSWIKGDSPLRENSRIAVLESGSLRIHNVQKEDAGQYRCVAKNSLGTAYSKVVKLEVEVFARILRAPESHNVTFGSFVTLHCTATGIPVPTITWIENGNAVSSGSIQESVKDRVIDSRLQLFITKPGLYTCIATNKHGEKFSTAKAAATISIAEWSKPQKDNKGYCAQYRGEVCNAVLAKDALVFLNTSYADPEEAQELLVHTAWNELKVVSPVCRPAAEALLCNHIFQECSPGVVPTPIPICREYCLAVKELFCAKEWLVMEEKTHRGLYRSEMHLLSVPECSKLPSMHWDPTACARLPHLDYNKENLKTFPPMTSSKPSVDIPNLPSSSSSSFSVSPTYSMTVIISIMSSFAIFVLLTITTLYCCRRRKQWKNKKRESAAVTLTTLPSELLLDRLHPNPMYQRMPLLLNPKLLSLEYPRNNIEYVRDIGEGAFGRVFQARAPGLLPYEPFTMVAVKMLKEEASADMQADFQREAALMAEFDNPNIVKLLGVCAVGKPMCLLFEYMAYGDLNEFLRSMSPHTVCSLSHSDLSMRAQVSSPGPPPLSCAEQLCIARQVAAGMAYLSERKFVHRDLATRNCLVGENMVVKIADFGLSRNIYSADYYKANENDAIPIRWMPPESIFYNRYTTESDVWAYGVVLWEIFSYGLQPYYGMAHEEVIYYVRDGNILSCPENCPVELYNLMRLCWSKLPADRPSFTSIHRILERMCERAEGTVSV
Put plainly: Inhibition of MUSK at 1 uM.

Test [7] concerns the target Mitogen-activated protein kinase kinase kinase 9 (Homo sapiens) (UniProt P80192). In words: Inhibition of MLK1 at 1 uM.
For test [8], the target named is Vascular endothelial growth factor receptor 3 (Homo sapiens) (UniProt P35916). In words: Inhibition of FLT4 at 1 uM. In outline:
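Single-concentration screen on the Ambit KINOMEscan platform, run against a panel of 250–400 kinases. Per-kinase inhibition was also summarized as S(90), the fraction of kinases inhibited by more than 90%.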

Test [9] has as its target Platelet-derived growth factor receptor alpha (Homo sapiens) (UniProt P16234). Put plainly: Inhibition of PDGFRA at 1 uM.
Test [10] deals with Wee1-like protein kinase (Homo sapiens) (UniProt P30291). Put plainly: Inhibition of WEE1 at 1 uM.
Test [11] concerns Proto-oncogene tyrosine-protein kinase receptor Ret (Homo sapiens), P07949 [V804L]. In words: Inhibition of RET V804L mutant at 1 uM.
Test [12] addresses Mitogen-activated protein kinase 6 (Homo sapiens) (UniProt Q16659). In words: Inhibition of ERK3 at 1 uM.
The target in test [13] is T3, Protein kinase C epsilon type (Homo sapiens) (UniProt Q02156).
T3 sequence (whole entry): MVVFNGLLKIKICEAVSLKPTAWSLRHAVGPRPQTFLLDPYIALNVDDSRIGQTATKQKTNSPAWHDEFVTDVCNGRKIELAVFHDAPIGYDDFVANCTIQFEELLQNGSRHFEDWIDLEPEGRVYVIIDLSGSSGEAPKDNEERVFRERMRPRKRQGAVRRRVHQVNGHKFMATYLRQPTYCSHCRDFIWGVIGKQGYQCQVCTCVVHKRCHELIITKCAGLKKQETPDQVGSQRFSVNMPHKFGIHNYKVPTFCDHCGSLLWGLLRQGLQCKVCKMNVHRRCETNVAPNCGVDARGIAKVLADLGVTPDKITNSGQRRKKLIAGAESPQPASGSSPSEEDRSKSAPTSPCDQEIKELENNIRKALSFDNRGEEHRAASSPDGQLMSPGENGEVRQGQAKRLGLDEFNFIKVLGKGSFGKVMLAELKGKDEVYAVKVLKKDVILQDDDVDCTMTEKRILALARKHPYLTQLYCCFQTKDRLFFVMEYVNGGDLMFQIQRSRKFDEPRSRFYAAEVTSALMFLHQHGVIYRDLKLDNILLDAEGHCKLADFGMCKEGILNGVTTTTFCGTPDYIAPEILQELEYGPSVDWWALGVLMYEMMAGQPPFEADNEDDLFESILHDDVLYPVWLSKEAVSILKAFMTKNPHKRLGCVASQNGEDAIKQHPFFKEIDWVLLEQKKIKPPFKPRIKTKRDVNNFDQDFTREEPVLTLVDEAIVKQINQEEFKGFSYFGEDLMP
Put plainly: Inhibition of PRKCE at 1 uM.

The target of test [14] is Cyclin-dependent kinase-like 3 (Homo sapiens) (UniProt Q8IVW4). In words: Inhibition of CDKL3 at 1 uM.
Test [15] addresses Cyclin-dependent kinase 14 (Homo sapiens) (UniProt O94921). In words: Inhibition of PFTK1 at 1 uM.

Mitogen-activated protein kinase 6 (Homo sapiens), sequence (Q16659 whole entry): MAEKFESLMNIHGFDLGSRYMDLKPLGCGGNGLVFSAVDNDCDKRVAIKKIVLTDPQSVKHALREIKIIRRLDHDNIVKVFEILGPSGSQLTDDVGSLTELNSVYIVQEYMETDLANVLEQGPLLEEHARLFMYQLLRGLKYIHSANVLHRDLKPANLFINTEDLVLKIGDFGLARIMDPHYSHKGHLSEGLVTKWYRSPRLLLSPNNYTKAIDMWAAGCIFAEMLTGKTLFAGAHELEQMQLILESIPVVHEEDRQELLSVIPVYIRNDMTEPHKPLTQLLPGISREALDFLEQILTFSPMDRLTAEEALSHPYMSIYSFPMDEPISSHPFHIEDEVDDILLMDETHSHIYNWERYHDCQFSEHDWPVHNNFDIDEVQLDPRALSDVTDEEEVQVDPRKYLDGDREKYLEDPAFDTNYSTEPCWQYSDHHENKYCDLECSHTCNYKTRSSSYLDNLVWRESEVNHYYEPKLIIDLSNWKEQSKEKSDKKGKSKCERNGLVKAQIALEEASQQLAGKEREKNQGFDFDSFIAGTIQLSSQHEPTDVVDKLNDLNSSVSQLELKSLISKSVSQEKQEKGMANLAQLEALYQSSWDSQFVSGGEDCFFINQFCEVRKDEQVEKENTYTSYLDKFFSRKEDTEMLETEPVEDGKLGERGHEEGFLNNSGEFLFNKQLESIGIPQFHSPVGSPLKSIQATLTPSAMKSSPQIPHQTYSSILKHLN
Dual specificity protein kinase CLK3 (Homo sapiens), sequence (P49761 whole entry, looked up): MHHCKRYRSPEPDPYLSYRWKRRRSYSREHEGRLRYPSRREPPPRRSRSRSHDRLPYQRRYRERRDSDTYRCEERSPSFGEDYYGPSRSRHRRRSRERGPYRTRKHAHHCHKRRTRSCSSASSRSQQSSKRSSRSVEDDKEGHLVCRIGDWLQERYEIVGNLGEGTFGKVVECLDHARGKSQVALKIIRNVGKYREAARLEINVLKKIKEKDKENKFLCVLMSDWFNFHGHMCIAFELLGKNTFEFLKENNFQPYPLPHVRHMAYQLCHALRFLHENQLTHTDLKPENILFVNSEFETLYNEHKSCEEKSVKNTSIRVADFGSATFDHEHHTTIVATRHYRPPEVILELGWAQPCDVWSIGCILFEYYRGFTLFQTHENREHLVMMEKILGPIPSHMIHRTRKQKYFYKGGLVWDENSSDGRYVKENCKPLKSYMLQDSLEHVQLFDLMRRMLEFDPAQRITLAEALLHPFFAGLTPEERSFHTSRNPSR
Cyclin-dependent kinase-like 3 (Homo sapiens), sequence (Q8IVW4 whole entry, looked up): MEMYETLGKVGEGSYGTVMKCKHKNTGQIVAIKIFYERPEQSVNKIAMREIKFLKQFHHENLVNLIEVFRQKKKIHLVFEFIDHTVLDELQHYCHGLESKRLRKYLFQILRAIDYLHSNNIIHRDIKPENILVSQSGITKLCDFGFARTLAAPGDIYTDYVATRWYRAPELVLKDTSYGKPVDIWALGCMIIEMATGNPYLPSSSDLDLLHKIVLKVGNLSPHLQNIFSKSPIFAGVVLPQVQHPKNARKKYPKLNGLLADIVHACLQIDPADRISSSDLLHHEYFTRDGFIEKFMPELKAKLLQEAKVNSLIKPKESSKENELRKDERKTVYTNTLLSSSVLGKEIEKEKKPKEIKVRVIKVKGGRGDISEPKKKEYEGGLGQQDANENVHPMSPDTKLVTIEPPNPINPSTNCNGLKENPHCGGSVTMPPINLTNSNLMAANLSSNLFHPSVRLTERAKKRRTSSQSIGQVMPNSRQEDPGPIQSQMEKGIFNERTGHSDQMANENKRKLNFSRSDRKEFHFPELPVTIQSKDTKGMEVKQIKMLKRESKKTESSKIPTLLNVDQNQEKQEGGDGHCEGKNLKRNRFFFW
Wee1-like protein kinase (Homo sapiens), sequence (P30291 whole entry, looked up): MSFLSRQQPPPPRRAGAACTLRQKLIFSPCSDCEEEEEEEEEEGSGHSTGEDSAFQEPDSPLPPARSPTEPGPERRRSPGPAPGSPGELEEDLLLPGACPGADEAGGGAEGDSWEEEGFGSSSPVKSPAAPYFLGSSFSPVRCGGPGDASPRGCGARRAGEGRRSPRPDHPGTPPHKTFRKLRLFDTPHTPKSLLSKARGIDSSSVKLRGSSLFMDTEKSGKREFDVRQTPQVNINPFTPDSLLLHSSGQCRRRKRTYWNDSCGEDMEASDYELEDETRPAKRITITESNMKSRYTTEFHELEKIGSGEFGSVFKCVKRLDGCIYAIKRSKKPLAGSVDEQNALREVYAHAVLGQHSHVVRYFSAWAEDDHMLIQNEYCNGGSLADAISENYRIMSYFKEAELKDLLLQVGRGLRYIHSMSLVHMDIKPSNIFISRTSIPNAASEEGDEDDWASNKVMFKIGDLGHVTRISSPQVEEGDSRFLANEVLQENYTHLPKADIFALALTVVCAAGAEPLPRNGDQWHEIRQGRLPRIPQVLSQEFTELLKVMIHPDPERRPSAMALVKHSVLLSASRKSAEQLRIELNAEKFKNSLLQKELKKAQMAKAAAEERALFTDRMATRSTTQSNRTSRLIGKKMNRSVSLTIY
Bone morphogenetic protein receptor type-1A (Homo sapiens), sequence (P36894 whole entry, the tested form may be a part): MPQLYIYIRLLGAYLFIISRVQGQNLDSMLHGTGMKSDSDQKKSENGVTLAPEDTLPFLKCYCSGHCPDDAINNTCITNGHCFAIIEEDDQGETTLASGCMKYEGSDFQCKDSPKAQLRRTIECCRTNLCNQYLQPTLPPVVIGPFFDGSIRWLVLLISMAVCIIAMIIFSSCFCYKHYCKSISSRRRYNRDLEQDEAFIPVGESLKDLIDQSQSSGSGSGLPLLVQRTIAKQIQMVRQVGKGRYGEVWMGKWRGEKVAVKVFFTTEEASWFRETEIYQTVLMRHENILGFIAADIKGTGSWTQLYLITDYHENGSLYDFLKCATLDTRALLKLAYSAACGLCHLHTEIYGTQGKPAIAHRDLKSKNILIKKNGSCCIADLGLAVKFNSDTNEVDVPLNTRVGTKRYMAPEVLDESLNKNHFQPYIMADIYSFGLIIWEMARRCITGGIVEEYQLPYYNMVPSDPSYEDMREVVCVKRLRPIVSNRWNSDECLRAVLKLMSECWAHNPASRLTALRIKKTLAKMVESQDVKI
Vascular endothelial growth factor receptor 3 (Homo sapiens), sequence (P35916 whole entry): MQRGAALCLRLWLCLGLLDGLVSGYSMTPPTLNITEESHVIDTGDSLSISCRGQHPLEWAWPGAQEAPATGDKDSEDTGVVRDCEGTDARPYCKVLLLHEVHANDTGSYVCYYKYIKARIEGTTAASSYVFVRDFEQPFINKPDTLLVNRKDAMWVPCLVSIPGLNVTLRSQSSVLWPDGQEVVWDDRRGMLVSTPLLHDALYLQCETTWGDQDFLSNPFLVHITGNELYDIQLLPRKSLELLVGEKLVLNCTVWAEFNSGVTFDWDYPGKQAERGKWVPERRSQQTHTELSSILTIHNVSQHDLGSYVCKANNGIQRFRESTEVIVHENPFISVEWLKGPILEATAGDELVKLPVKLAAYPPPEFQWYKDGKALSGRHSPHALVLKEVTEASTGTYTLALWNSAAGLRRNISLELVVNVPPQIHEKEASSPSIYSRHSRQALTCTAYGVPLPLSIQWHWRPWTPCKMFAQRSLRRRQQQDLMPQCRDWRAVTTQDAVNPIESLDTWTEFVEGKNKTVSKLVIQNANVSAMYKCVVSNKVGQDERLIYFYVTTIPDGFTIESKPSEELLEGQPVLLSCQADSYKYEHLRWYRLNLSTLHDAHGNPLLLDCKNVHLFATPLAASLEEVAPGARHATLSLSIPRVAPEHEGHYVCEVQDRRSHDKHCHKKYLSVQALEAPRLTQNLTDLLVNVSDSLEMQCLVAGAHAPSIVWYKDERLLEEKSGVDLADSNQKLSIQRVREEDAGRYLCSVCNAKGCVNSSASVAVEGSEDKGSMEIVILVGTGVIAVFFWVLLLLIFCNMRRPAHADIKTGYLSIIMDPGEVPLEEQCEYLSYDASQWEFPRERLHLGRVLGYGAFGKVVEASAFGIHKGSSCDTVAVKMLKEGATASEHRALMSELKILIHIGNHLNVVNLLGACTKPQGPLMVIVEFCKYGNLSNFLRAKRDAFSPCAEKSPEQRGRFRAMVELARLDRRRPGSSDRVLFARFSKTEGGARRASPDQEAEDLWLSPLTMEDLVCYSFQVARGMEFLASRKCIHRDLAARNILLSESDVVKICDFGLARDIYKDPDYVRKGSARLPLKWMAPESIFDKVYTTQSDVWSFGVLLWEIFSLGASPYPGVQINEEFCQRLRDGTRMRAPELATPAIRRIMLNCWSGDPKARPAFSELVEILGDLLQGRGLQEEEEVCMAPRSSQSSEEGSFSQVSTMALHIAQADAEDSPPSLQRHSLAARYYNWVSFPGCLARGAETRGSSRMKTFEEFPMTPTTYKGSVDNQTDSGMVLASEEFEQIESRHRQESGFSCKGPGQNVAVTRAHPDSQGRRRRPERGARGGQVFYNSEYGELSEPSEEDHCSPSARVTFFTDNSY
Cyclin-dependent kinase 14 (Homo sapiens), sequence (O94921 whole entry): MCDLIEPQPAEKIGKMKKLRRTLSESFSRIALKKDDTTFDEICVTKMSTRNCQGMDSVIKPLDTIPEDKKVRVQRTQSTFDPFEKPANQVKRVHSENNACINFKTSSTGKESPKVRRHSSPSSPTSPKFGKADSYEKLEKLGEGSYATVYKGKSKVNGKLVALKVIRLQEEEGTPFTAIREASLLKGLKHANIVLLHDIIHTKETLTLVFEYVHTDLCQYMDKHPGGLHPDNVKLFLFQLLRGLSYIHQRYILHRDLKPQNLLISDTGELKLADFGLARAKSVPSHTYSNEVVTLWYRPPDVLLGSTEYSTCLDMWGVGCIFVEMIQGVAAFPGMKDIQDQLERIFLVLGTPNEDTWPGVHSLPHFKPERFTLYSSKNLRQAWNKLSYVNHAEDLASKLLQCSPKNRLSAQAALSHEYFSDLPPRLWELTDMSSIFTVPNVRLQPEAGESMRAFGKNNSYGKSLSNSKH

With `O=C(c1ccc(-c2cnc3c(c2)N(Cc2cc(Cl)ccc2C(F)(F)F)CCN3)cc1)N1CCCCC1`, the inhibition in test [1], in test [2], in [3], in test [4], in [5] and in test [6] was under 50% in each case. Besides, the inhibition in test [7], in [8] and in test [9] was under 50% throughout.

As for `CN1CCN(c2ccc(-c3cnc4c(c3)N(Cc3c(F)ccc(F)c3Cl)CCN4)cn2)CC1`, the inhibition was under 50% in [1]; under 50% in test [10]; 84% in [2]; under 50% in [3]; under 50% in [4]; under 50% in [5]. Besides, the inhibition in test [6], in [11], in test [7], in [8], in [12] and in test [13] was under 50% each time. In addition, the inhibition in [14], in test [9] and in test [15] was under 50% throughout.

Take `COC1CCN(C(=O)c2ccc(-c3cnc4c(c3)N(Cc3cc(Cl)ccc3C(F)(F)F)CCN4)cc2)CC1`: the inhibition in test [1], in test [2], in test [3], in test [4], in test [5] and in [6] was under 50% in each case. In addition, the inhibition in test [7], in [8] and in test [9] was under 50% in each case.

As for `O=C(O)c1ccc(-c2cnc3c(c2)N(Cc2cc(Cl)ccc2C(F)(F)F)CCN3)cc1`, the inhibition in test [1], in test [2], in [3], in test [4], in [5] and in test [6] was under 50% throughout. The inhibition in [7], in test [8] and in test [9] was under 50% each time.

As for `FC(F)(F)c1ccc(Cl)cc1CN1CCNc2ncc(-c3ccnc(N4CCNCC4)c3)cc21`, the inhibition in test [1], in test [10], in [2], in test [3], in test [4] and in test [5] was under 50% in each case. For the same molecule, the inhibition was under 50% in test [6]; 89% in [11]; under 50% in test [7]; under 50% in test [8]; under 50% in test [12]; under 50% in [13]. Further, the inhibition in [14], in test [9] and in test [15] was under 50% throughout.

Take `CN1CCN(c2ccc(-c3cnc4c(c3)N(Cc3cc(Cl)ccc3Cl)CCN4)cn2)CC1`: the inhibition in test [1], in test [10], in test [2], in test [3], in test [4] and in test [5] was under 50% throughout. Moreover, the inhibition in [6], in test [11], in test [7], in test [8], in test [12] and in [13] was under 50% in each case. Further, the inhibition in [14], in test [9] and in test [15] was under 50% in each case.

With `O=C(c1ccc(-c2cnc3c(c2)N(Cc2cc(Cl)ccc2C(F)(F)F)CCN3)cc1)N1CCC(N2CCCC2)CC1`, the inhibition in [1], in test [2], in [3], in test [4], in [5] and in test [6] was under 50% in each case. The figures for the inhibition in [8] and in test [9] were 84.5% and under 50%, respectively.

Take `CN1CCN(c2ccc(-c3cnc4c(c3)N(Cc3cc(Cl)ccc3C(F)(F)F)CCN4)cn2)CC1`: the inhibition in test [1], in test [10], in test [2], in test [3], in [4] and in [5] was under 50% throughout. In addition, the inhibition in test [6], in test [11], in test [7], in test [8], in [12] and in [13] was under 50% throughout. The inhibition in [14], in [9] and in test [15] was under 50% each time.

With `CC(=O)N1CCN(c2cc(-c3cnc4c(c3)N(Cc3cc(Cl)ccc3C(F)(F)F)CCN4)ccn2)CC1`, the inhibition in test [1], in test [10], in test [2], in test [3], in test [4] and in test [5] was under 50% in each case. The inhibition in test [6], in [11], in test [7], in [8], in test [12] and in [13] was under 50% in each case. Moreover, the inhibition in test [14], in test [9] and in [15] was under 50% each time.
